{"source": "ChEMBL document CHEMBL2311419", "about": "“Discovery of coumarin-dihydropyridine hybrids as bone anabolic agents” (J Med Chem, 2013)", "key": {"Calvarial osteoblast [1]": {"tested_on": "Calvarial osteoblast", "assay": "Induction of mineralization in mouse calvarial osteoblasts assessed as increase of mineralized nodules formation measuring concentration required for maximum activity after 21 days by alizarin red-S staining based spectrophotometric analysis", "assay_type": "functional"}, "Calvarial osteoblast [2]": {"tested_on": "Calvarial osteoblast", "assay": "Induction of osteoblastogenesis in mouse calvarial osteoblasts assessed as increase in BMP2 expression at 100 pM to 10 nM by Western blotting analysis", "assay_type": "functional, cell-based"}, "Calvarial osteoblast [3]": {"tested_on": "Calvarial osteoblast", "assay": "Induction of osteoblastogenesis in mouse calvarial osteoblasts assessed as increase in RUNX2 expression at 100 pM to 10 nM by Western blotting analysis", "assay_type": "functional, cell-based"}, "Calvarial osteoblast [4]": {"tested_on": "Calvarial osteoblast", "assay": "Induction of osteoblastogenesis in mouse calvarial osteoblasts assessed as increase in expression of COL1 gene at 100 pM to 10 nM by qPCR analysis relative to control", "assay_type": "functional"}, "Mus musculus [5]": {"tested_on": "Mus musculus", "assay": "Induction of new bone formation in ovariectomized BALB/c mouse model assessed as increase in bone formation rate at 10 mg/kg/day, po qd for 8 weeks by bone histomorphometry analysis (Rvb =0.10 um'3/um'2/day)", "assay_type": "functional"}, "Mus musculus [6]": {"species_on_record": "Mus musculus", "assay": "Stimulation of alkaline phosphatase activity in mouse calvarial osteoblasts at 1 pM to 1 uM after 48 hrs by spectrophotometric analysis relative to nifedipine"}, "Mus musculus [7]": {"tested_on": "Mus musculus", "assay": "Inhibition of osteoclastogenesis in ovariectomized BALB/c mouse model assessed as increase in OPG/RANKL ratio at 1 mg/kg/day, po qd for 8 weeks by qPCR analysis", "assay_type": "functional, organism-based"}, "Calvarial osteoblast [8]": {"tested_on": "Calvarial osteoblast", "assay": "Induction of osteoblastogenesis in mouse calvarial osteoblasts assessed as increase in expression of osteocalcin gene at 100 pM to 10 nM by qPCR analysis relative to control", "assay_type": "functional"}, "Calvarial osteoblast [9]": {"tested_on": "Calvarial osteoblast", "assay": "Induction of osteoblastogenesis in mouse calvarial osteoblasts assessed as increase in expression of osteocalcin gene at 100 pM by qPCR analysis relative to control", "assay_type": "functional, cell-based"}, "Mus musculus [10]": {"tested_on": "Mus musculus", "assay": "Induction of osteoblast differentiation in ovariectomized BALB/c mouse model assessed as upregulation of COL1 mRNA expression po administered qd for 8 weeks by qPCR analysis", "assay_type": "functional, organism-based"}, "Mus musculus [11]": {"tested_on": "Mus musculus", "assay": "Induction of osteoblast differentiation in ovariectomized BALB/c mouse model assessed as upregulation of BMP2 mRNA expression at 1 mg/kg/day, po qd for 8 weeks by qPCR analysis", "assay_type": "functional, organism-based"}, "[12]": {"assay": "Stimulation of alkaline phosphatase activity in mouse calvarial osteoblasts after 48 hrs by spectrophotometric analysis", "outline": "(§1)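 Calvarial osteoblasts were exposed to compounds over 1 pM to 1 µM. ALP activity was read spectrophotometrically as optical density at 405 nm. Results were expressed as % ALP activity, with EC50 and Emax derived from the concentration series.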"}, "Mus musculus [13]": {"tested_on": "Mus musculus", "assay": "Inhibition of bone turnover in ovariectomized BALB/c mouse model assessed as reduction in ovariectomy-induced serum osteocalcin levels at 1 to 5 mg/kg/day, po qd for 8 weeks by ELISA relative to control", "assay_type": "functional, organism-based"}, "Mus musculus [14]": {"tested_on": "Mus musculus", "assay": "Induction of osteoblast differentiation in ovariectomized BALB/c mouse model assessed as upregulation of RUNX2 mRNA expression at 1 mg/kg/day, po qd for 8 weeks by qPCR analysis", "assay_type": "functional, organism-based"}, "Calvarial osteoblast [15]": {"tested_on": "Calvarial osteoblast", "assay": "Induction of osteoblastogenesis in mouse calvarial osteoblasts assessed as increase in expression of RUNX2 gene at 100 pM by qPCR analysis relative to control", "assay_type": "functional, cell-based"}, "Calvarial osteoblast [16]": {"tested_on": "Calvarial osteoblast", "assay": "Induction of osteoblastogenesis in mouse calvarial osteoblasts assessed as increase in expression of BMP2 gene at 100 pM to 10 nM by qPCR analysis relative to control", "assay_type": "functional"}, "Calvarial osteoblast [17]": {"tested_on": "Calvarial osteoblast", "assay": "Induction of osteoblastogenesis in mouse calvarial osteoblasts assessed as increase in expression of BMP2 gene at 100 pM by qPCR analysis relative to control", "assay_type": "functional, cell-based"}, "Mus musculus [18]": {"tested_on": "Mus musculus", "assay": "Antiosteoporotic activity in ovariectomized BALB/c mouse model assessed as restoration of ovariectomy-induced increase in structural model index at 10 mg/kg/day, po qd for 8 weeks", "assay_type": "functional, organism-based"}, "Mus musculus [19]": {"tested_on": "Mus musculus", "assay": "Induction of new bone formation in ovariectomized BALB/c mouse model assessed as increase in bone formation rate at 1 mg/kg/day, po qd for 8 weeks by bone histomorphometry analysis (Rvb =0.10 um'3/um'2/day)", "assay_type": "functional"}, "Mus musculus [20]": {"tested_on": "Mus musculus", "assay": "Induction of new bone formation in ovariectomized BALB/c mouse model assessed as increase in bone formation rate at 5 mg/kg/day, po qd for 8 weeks by bone histomorphometry analysis (Rvb =0.10 um'3/um'2/day)", "assay_type": "functional"}, "Mus musculus [21]": {"species_on_record": "Mus musculus", "assay": "Stimulation of alkaline phosphatase activity in mouse calvarial osteoblasts at 1 pM to 1 uM after 48 hrs by spectrophotometric analysis", "outline": "as §1"}, "Mus musculus [22]": {"species_on_record": "Mus musculus", "assay": "Stimulation of alkaline phosphatase activity in mouse calvarial osteoblasts assessed as concentration required for maximum activity after 48 hrs by spectrophotometric analysis", "outline": "as §1"}}, "note": "Activity calls are given as the source filed them. The rule behind the calls is not given here."}
{"smiles": "CCOC(=O)C1=C(C)NC2=C(C(=O)CCC2)C1c1cc(C(C)CC)c2oc(=O)c(C(=O)OC)cc2c1", "note": "(configuration not stated)", "values": [{"measurement": "Concentration for maximum mineralization", "setting": "Calvarial osteoblast [1]", "result": 100, "unit": "pM"}, {"measurement": "Activity", "setting": "Calvarial osteoblast [2]", "result": "Active"}, {"measurement": "Activity", "setting": "Calvarial osteoblast [3]", "result": "Active"}, {"measurement": "fold change (FC)", "setting": "Calvarial osteoblast [4]", "result": 1.5}, {"measurement": "Activity", "setting": "Mus musculus [5]", "result": 0.31, "unit": "um3/um2/day"}, {"measurement": "Activity", "setting": "Mus musculus [6]", "result": 32, "unit": "%"}, {"measurement": "inhibition", "setting": "Mus musculus [7]", "result": "Active"}, {"measurement": "fold change (FC)", "setting": "Calvarial osteoblast [8]", "result": 1.5}, {"measurement": "Activity", "setting": "Calvarial osteoblast [9]", "result": "Active"}, {"measurement": "Activity", "setting": "Mus musculus [10]", "result": "Dose-dependent effect"}, {"measurement": "Activity", "setting": "Mus musculus [11]", "result": "Active"}, {"measurement": "EC50", "setting": "[12]", "result": 1170, "unit": "nM"}, {"measurement": "inhibition", "setting": "Mus musculus [13]", "result": "Active"}, {"measurement": "Activity", "setting": "Mus musculus [14]", "result": "Active"}, {"measurement": "Activity", "setting": "Calvarial osteoblast [15]", "result": "Active"}, {"measurement": "fold change (FC)", "setting": "Calvarial osteoblast [16]", "result": 1.5}, {"measurement": "Activity", "setting": "Calvarial osteoblast [17]", "result": "Active"}, {"measurement": "Activity", "setting": "Mus musculus [18]", "result": "Active"}, {"measurement": "Activity", "setting": "Mus musculus [19]", "result": 0.37, "unit": "um3/um2/day"}, {"measurement": "Activity", "setting": "Mus musculus [20]", "result": 0.33, "unit": "um3/um2/day"}, {"measurement": "Activity", "setting": "Mus musculus [21]", "result": 80, "unit": "%"}, {"measurement": "Concentration giving maximum ALP activity", "setting": "Mus musculus [22]", "result": 100, "unit": "pM"}]}
